Experiments:
[1] = molecular target: D(2) dopamine receptor (Rattus norvegicus, UniProt P61169); assay: In vitro affinity for rat striatal Dopamine receptor D2 labeled with [3H]spiperone
[2] = organism: Rattus norvegicus; assay: Compound was tested for inhibition of conditioned avoidance response (CAR ); format: functional
Method in brief: (§1)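 Rats trained to avoid an electric shock, test compound given orally, and block of the conditioned avoidance response scored. ED50 (mg/kg, po) with fiducial limits by the method of Berkson.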

[3] = molecular target: T1, Adrenergic receptor alpha-1 (Rattus norvegicus, UniProt P15823+P23944+P43140)
T1 sequence (P15823 whole entry): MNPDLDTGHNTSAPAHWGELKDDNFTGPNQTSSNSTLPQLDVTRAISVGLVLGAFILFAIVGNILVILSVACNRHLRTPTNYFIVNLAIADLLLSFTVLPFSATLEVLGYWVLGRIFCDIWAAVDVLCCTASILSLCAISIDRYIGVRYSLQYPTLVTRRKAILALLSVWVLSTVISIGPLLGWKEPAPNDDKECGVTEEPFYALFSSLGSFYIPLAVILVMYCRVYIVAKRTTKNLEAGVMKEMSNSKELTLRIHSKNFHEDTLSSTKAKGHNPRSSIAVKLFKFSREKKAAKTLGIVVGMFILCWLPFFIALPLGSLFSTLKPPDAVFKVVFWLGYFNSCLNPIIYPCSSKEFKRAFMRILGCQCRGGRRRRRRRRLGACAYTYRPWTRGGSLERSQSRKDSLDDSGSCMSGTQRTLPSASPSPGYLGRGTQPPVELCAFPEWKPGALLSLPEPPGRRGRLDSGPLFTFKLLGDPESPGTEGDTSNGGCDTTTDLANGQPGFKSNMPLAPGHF
T1 sequence (P23944 whole entry): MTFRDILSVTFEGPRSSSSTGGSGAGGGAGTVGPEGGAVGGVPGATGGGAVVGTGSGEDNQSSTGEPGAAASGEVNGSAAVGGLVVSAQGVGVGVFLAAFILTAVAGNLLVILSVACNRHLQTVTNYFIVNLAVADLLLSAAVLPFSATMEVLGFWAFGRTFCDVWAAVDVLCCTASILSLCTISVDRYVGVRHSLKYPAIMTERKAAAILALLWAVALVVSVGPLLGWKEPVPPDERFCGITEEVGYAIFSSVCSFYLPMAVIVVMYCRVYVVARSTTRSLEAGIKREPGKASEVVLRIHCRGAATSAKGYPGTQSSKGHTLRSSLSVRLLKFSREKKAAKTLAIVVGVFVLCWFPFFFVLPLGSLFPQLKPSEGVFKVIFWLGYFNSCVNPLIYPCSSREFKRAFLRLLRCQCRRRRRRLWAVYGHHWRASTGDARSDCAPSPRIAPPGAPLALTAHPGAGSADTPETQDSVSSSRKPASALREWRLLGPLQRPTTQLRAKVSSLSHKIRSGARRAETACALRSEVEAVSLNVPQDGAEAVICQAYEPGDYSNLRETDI
T1 sequence (P43140 whole entry): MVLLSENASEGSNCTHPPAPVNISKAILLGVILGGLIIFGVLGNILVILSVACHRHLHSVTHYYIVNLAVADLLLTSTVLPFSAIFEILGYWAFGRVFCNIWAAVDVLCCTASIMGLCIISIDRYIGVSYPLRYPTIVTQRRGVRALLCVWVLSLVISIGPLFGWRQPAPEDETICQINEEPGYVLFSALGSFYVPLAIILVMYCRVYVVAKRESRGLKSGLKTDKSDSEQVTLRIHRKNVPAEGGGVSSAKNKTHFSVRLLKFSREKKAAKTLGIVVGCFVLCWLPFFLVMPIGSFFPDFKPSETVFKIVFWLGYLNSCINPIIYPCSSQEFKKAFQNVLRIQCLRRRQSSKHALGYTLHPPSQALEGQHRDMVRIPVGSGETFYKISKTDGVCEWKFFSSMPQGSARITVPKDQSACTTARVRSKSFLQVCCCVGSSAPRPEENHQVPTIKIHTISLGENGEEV

[4] = organism: Rattus norvegicus; assay: Inhibition of conditioned avoidance response (CAR); format: functional; method in brief: as §1
[5] = organism: Rattus norvegicus; assay: Compound was tested for its ability to induce catalepsy in rats.; format: functional
Method in brief: (§2)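 Catalepsy was induced in rats with orally dosed compound as a predictor of extrapyramidal liability. ED50 (mg/kg, po) with fiducial limits by Berkson's method.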

[6] = organism: Rattus norvegicus; assay: Compound was tested for its ability to induce catalepsy in rats; format: functional; method in brief: as §2
[7] = organism: Rattus norvegicus; assay: Compound was tested for the inhibition of apomorphine-induced stereotype; format: functional
Method in brief: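 In rats, oral test compound was scored for block of apomorphine-induced stereotypy as an in vivo dopamine-system measure. ED50 (mg/kg, po) and fiducial limits by Berkson's method.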

[8] = Lethal dose after peroral administration in mouse; format: toxicity, organism-based; settings: in vivo, po
[9] = test system: Mus musculus; assay: Compound was tested for inhibition of norepinephrine lethality in mouse when administered perorally; format: functional; settings: po
Method in brief: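 Groups of 10 nonfasted male mice dosed orally with test compound (initial 100 mg/kg) or vehicle (distilled H2O or 0.5% methocel). Active compounds retested at lower doses, 10 mice/dose, for dose response. ED50 by Berkson's method.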

[10] = test system: Mus musculus; assay: Compound was tested for inhibition of spontaneous motor activity in mouse when administered perorally; format: functional; settings: po
[11] = test system: Rattus norvegicus; assay: Compound was tested for inhibition of spontaneous motor activity in rat when administered perorally; format: functional; settings: po
[12] = molecular target: GABA-A receptor; anion channel; assay: Inhibition of [3H]muscimol binding to Gamma-aminobutyric acid (GABA-A) receptor; format: protein-complex assay, Rattus norvegicus
[13] = Binding affinity against histamine receptor was measured using radioligand ([3H]-pyrilamine) binding assay
[14] = test system: Mus musculus; assay: Compound was tested for inhibition of physostigmine lethality in mouse when administered perorally; format: functional; settings: po
Method in brief: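 Groups of 10 nonfasted male mice dosed orally with test compound (initial 100 mg/kg) or vehicle (distilled H2O or 0.5% methocel). At 30 min, physostigmine given ip at 1.25 mg/kg, and lethality followed for up to 1 h. Active compounds retested at lower doses, 10 mice/dose, for dose response. ED50 by Berkson's method.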

[15] = test system: Rattus norvegicus; assay: (§3) Compound was tested for inhibition of ethanol potentiation in rat when administered perorally; format: functional; settings: po
Method in brief: (§4)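 Nonfasted male rats given test drug orally, vehicle distilled H2O or 0.5% methocel. Hexobarbital sodium (40 mg/kg) or EtOH (10 mL of 20% solution/kg) given ip at 15, 30, 60 or 120 min postdrug, controls 15 min after vehicle. Loss of righting reflex lasting 1 min scored over about 10–15 min. Dose response at time of peak effect, 10 rats/dose. ED50 and fiducial limits by Berkson's method.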

[16] = test system: Rattus norvegicus; assay: Compound was tested for inhibition of hexobarbatial potentiation in rat when administered perorally; format: functional; settings: po; method in brief: as §4
[17] = test system: Rattus norvegicus; assay: as §3; format: functional; settings: po; remark: listed apart in the source
Method in brief: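 Nonfasted male rats received test drug or vehicle (distilled H2O or 0.5% methocel). EtOH (10 mL of 20% solution/kg, ip) followed at 15, 30, 60 or 120 min post-drug; the vehicle group got it at 15 min. Rats were watched about 10–15 min for loss of righting reflex lasting 1 min. Dose response at peak time used 10/dose; ED50 by Berkson.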

D(2) dopamine receptor, sequence (P61169 whole entry): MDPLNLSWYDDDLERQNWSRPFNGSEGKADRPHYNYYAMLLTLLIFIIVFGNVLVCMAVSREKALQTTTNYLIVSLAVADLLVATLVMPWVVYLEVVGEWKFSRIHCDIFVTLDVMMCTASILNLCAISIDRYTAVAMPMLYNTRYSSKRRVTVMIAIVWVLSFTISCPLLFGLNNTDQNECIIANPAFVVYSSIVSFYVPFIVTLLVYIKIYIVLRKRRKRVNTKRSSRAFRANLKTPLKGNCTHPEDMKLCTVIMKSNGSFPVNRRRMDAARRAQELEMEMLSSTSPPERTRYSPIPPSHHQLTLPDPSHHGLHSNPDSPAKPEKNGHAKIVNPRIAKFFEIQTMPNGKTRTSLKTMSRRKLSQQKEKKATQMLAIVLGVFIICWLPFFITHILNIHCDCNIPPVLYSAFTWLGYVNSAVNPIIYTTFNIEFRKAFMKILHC

SMILES	IC50 [1] [nM]	IC50 [3] [nM]	ED50 [4] [mg/kg]	ED50 [5] [mg/kg]	other results
Cl.O=C1CSC(=O)N1CCCCN1CCN(c2nsc3ccccc23)CC1	53	0.9	–	–	ED50 [2]: 27.8 mg/kg
Cl.c1ccc2c(N3CCNCC3)noc2c1	> 1000	165	> 100	–	–
CCCC1(C)CC(=O)N(CCCCN2CCN(c3nsc4ccccc34)CC2)C(=O)C1.Cl	55	9	–	–	ED50 [2]: 24.3 mg/kg
CCC1(CC)CC(=O)N(CCCCN2CCN(c3nsc4ccccc34)CC2)C(=O)C1.Cl	49	–	–	–	ED50 [2]: 35.2 mg/kg
Cl.O=C1SC2(CCCC2)C(=O)N1CCCCN1CCN(c2nsc3ccccc23)CC1	42	9	–	45	ED50 [2]: 11.6 mg/kg
Cl.c1ccc2c(N3CCNCC3)nsc2c1	> 1000	510	> 100	–	–
O=C1SC2(CCCC2)C(=O)N1CCCCN1CCN(c2noc3ccccc23)CC1	78	–	8.1	21.5	–
O=C1CC2(CCCC2)CC(=O)N1CCCCN1CCN(c2noc3cc(Cl)ccc23)CC1	59	5	26	–	–
O=C1CC2(CCCC2)CC(=O)N1CCCCN1CCN(c2nc3ccccc3s2)CC1	145	454	> 100	–	–
O=C1CC2(CCCC2)CC(=O)N1CCCCN1CCCN(c2nsc3ccccc23)CC1	235	–	> 100	–	–
CC1CN(c2nsc3ccccc23)CCN1CCCCN1C(=O)CC2(CCCC2)CC1=O (centres undefined)	203	–	> 100	–	–
O=C1CC2(CCCC2)CC(=O)N1CCCN1CCN(c2nsc3ccccc23)CC1	145	3	> 100	–	–
OC(CCCN1CCN(c2nsc3ccccc23)CC1)c1ccc(F)cc1 (centres undefined)	2	2	2.4	–	ED50 [6]: 5 mg/kg
O=C1CC2(CCCC2)CC(=O)N1CCCCN1CCN(c2noc3ccccc23)CC1	25	7	10.6	68.2	ED50 [7]: 20.2 mg/kg
O=C1SC2(CCCC2)C(=O)N1CCCCN1CCCN(c2noc3ccccc23)CC1	> 1000	–	> 100	–	–
O=C1CSC(=O)N1CCCCN1CCN(c2noc3ccc(Cl)cc23)CC1	440	33	> 100	–	–
O=C(CCCN1CCN(c2nsc3ccccc23)CC1)c1ccc(F)cc1	10	8	7.4	–	ED50 [6]: 16.4 mg/kg
CC1CN(CCCCN2C(=O)CC3(CCCC3)CC2=O)CCN1c1nsc2ccccc12 (centres undefined)	64	–	> 100	–	–
OC(CCCN1CCN(c2noc3ccccc23)CC1)c1ccc(F)cc1 (centres undefined)	30	2	1	2.2	ED50 [7]: 2.3 mg/kg
CC1(C)CC(=O)N(CCCCN2CCN(c3nsc4ccccc34)CC2)C(=O)C1	23	4	–	15.2	ED50 [7]: 4.8 mg/kg; ED50 [2]: 4.1 mg/kg
O=C1CSC(=O)N1CCCCN1CCN(c2noc3ccccc23)CC1	240	1	8.3	11.7	–
O=C1CC2(CCCC2)CC(=O)N1CCCCN1CCN(c2noc3ccc(Cl)cc23)CC1	360	46	> 100	–	–
O=C(CCCN1CCN(c2noc3ccccc23)CC1)c1ccc(F)cc1	69	5	5.8	–	ED50 [6]: 39.9 mg/kg
CN(C)CCCN1c2ccccc2Sc2ccc(Cl)cc21 [CHLORPROMAZINE]	–	–	–	4.1	LD50 [8]: 250 mg/kg; ED50 [9]: 2.72 mg/kg; ED50 [10]: 3.6 mg/kg; ED50 [7]: 9.6 mg/kg; ED50 [11]: 17.2 mg/kg
CN1CCN(C2=Nc3cc(Cl)ccc3Nc3ccccc32)CC1 [CLOZAPINE]	–	–	–	> 200	LD50 [8]: 219 mg/kg; IC50 [12]: > 1000 nM; IC50 [13]: 18 nM; ED50 [9]: 3.5 mg/kg; ED50 [14]: 5.4 mg/kg; ED50 [10]: 1.9 mg/kg; ED50 [11]: 17.5 mg/kg; ED50 [15]: 3.23 mg/kg; ED50 [16]: 1.69 mg/kg
O=C(CCCN1CCC(O)(c2ccc(Cl)cc2)CC1)c1ccc(F)cc1 [HALOPERIDOL]	–	–	2.8	0.58	LD50 [8]: 500 mg/kg; ED50 [9]: 26 mg/kg; ED50 [14]: > 80 mg/kg; ED50 [10]: 0.45 mg/kg; ED50 [17]: 0.28 mg/kg; ED50 [7]: 0.5 mg/kg; ED50 [11]: 0.73 mg/kg
CN1CCN(CCCN2c3ccccc3Sc3ccc(C(F)(F)F)cc32)CC1 [TRIFLUOPERAZINE]	–	350	6.9	3	ED50 [7]: 6.5 mg/kg

From ChEMBL document CHEMBL1123413, “Synthesis and biological evaluation of 1-(1,2-benzisothiazol-3-yl)- and (1,2-benzisoxazol-3-yl)piperazine derivatives as potential antipsychotic agents” (J Med Chem, 1986)
